In ChEMBL document CHEMBL1124485, “6-Alkyl-N,N-disubstituted-2-pyridinamines as anticonvulsant agents” (1989):
“And” between values parts separate entries of the source, which are not always exact repeats. Equal entries are not always repeated.

Tests used:
Assay type in all cases: functional
Mus musculus [1] = assay: Lowest dose level at which mice fell off inverted screen during testing 120 min after intraperitoneal dosage
In short: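 Male Swiss-Webster mice (22-32 g), N = 5 per dose, given 10, 30, 100, 300 mg/kg ip. Tested 120 min after dosing on an inverted wire mesh screen. Value is the lowest dose level at which two or more mice fell off.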

Mus musculus [2] = assay: Minimum effective dose at which mice were protected against tonic-extension produced by maximal electroshock during testing 120 min after intraperitoneal dosage; details: ip, 2 h, read-out: MED
In short: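 Male Swiss-Webster mice (22-32 g), N = 5 per dose; dosed ip at 10, 30, 100, 300 mg/kg. Tested 120 min after dosing for protection against tonic extension from maximal electroshock. Value is the dose level at which two or more mice were protected.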

Mus musculus [3] = assay: Effective dose required to inhibit ataxia after intraperitoneal administration in experiment 2; details: ip
In short: (§1)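 Ataxia in mice after ip dosing: in-house, falling from an inverted wire mesh screen (Swiss-Webster mice); in NINCDS studies, falling from a rotating rod (CF-1 mice, 30% polyethylene glycol vehicle). ED50 was obtained by quantal probit analysis.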

Mus musculus [4] = assay: Effective dose against convulsions induced by clonic pentylenetetrazole after intraperitoneal administration in experiment 2; details: ip
In short: (§2)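 Male CF-1 mice (25-35 g) dosed ip. Pentylenetetrazol 85 mg/kg in 0.9% NaCl was given sc at the dorsal neck, and mice were observed 30 min. An anticonvulsant effect was prevention of all clonic seizures (≥5 s forelimb clonus). ED50 was obtained by quantal probit analysis; NINCDS testing used 30% polyethylene glycol vehicle.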

Mus musculus [5] = assay: Effective dose against convulsions induced by maximal electroshock (MES) after intraperitoneal administration in experiment 1; details: ip
In short: (§3)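 Mice dosed ip and challenged by maximal electroshock, scoring protection from seizures; N = 10 mice per time-course point. ED50 was obtained by quantal probit analysis. Swiss-Webster mice were used in-house; CF-1 mice were used in NINCDS testing, where drug was in 30% polyethylene glycol at 10 mL/kg.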

Mus musculus [6] = assay: Effective dose against convulsions induced by maximal electroshock (MES) after intraperitoneal administration in experiment 2; details: ip; in short: as §3
Mus musculus [7] = assay: Effective dose required for the inhibition of spontaneous locomotion after intraperitoneal administration in experiment 1; details: ip
Mus musculus [8] = assay: Effective dose required to inhibit ataxia after intraperitoneal administration in experiment 1; details: ip; in short: as §1
[9] = Protective index, ratio of ED50 ataxia and ED50 MES
In short: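 Protective index is the ratio of the ataxia ED50 to the maximal electroshock ED50. Both were ip in mice and derived by quantal probit analysis.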

Mus musculus [10] = assay: Effective dose against convulsions induced by clonic pentylenetetrazole after intraperitoneal administration in experiment 1; details: ip; in short: as §2

Structure (SMILES)	MTC (Mus musculus [1])	minimal effective dose (Mus musculus [2])	further results
c1ccc(CCc2cccc(N3CCNCC3)n2)cc1	100 mg/kg	> 300 mg/kg	–
CCCCCCCCCc1cccc(N2CCNCC2)n1	30 mg/kg	10 mg/kg	ED50 (Mus musculus [3]): 42 mg/kg; ED50 (Mus musculus [4]): > 100 mg/kg; ED50 (Mus musculus [5]): 5.6 mg/kg; ED50 (Mus musculus [6]): 7.8 mg/kg; ED50 (Mus musculus [7]): 26 mg/kg; ED50 (Mus musculus [8]): 30 mg/kg; Ratio [9]: 5.4
Cc1cccc(N2CCNCC2)n1.Cl.Cl	30 mg/kg	> 300 mg/kg	–
O=C1NC(=O)C(c2ccccc2)(c2ccccc2)N1 [PHENYTOIN]	–	–	ED50 (Mus musculus [3]): 65 mg/kg; ED50 (Mus musculus [4]): > 100 mg/kg; ED50 (Mus musculus [5]): 8 mg/kg; ED50 (Mus musculus [7]): > 65 mg/kg; ED50 (Mus musculus [8]): 82 mg/kg
CCCCCCCc1ccnc(N2CCNCC2)c1	100 mg/kg	30 mg/kg	–
NC(=O)N1c2ccccc2C=Cc2ccccc21 [CARBAMAZEPINE]	–	–	ED50 (Mus musculus [3]): 72 mg/kg; ED50 (Mus musculus [10]): > 100 mg/kg; ED50 (Mus musculus [4]): > 100 mg/kg; ED50 (Mus musculus [5]): 9.8 mg/kg; ED50 (Mus musculus [6]): 8.8 mg/kg; ED50 (Mus musculus [7]): 50 mg/kg; ED50 (Mus musculus [8]): 41 mg/kg; Ratio [9]: 8.2
CCCCCCCc1cccc(N2CCCNCC2)n1	100 mg/kg	30 mg/kg	–
CCCCSc1cccc(N2CCNCC2)n1	100 mg/kg	100 mg/kg	–
CCCCCCCc1cccc(N2CCNCC2)n1	100 mg/kg	10 mg/kg	ED50 (Mus musculus [3]): 29 mg/kg; ED50 (Mus musculus [4]): 21 mg/kg; ED50 (Mus musculus [5]): 8.8 mg/kg; ED50 (Mus musculus [6]): 6.4 mg/kg; ED50 (Mus musculus [7]): 13 mg/kg; ED50 (Mus musculus [8]): 45 mg/kg; Ratio [9]: 5.1 and 4.5
CCCCCCCc1cccc(N2CCN(C)CC2)n1.Cl	300 mg/kg	30 mg/kg	–
CCCCCc1cccc(N2CCNCC2)n1	30 mg/kg	10 mg/kg	–
CCCCCCc1cccc(N2CCNCC2)n1	100 mg/kg	10 mg/kg	ED50 (Mus musculus [3]): 46 mg/kg; ED50 (Mus musculus [4]): > 100 mg/kg; ED50 (Mus musculus [5]): 7.3 mg/kg; ED50 (Mus musculus [6]): 16 mg/kg; ED50 (Mus musculus [7]): 20 mg/kg; ED50 (Mus musculus [8]): 22 mg/kg; Ratio [9]: 3 and 2.9
CCCCCCC(CCCCCC)c1cccc(N2CCNCC2)n1	100 mg/kg	> 300 mg/kg	–
CCCc1cccc(N2CCNCC2)n1.Cl	3 mg/kg	10 mg/kg	–
CCCCCCCCc1cccc(N2CCNCC2)n1	30 mg/kg	10 mg/kg	–
CCCCCCCCCCc1cccc(N2CCNCC2)n1	100 mg/kg	30 mg/kg	–
CCCCCCCc1cccc(N2CCCCC2)n1	>300 mg/kg	> 300 mg/kg	–
CC(C)(C)c1cccc(N2CCNCC2)n1.Cl	30 mg/kg	> 300 mg/kg	–
Cl.c1cc(CC2CCCCC2)nc(N2CCNCC2)c1	100 mg/kg	100 mg/kg	–
CCCCCCCc1cccc(N2CCOCC2)n1	>300 mg/kg	300 mg/kg	–
CC(C)c1cccc(N2CCNCC2)n1.Cl.Cl	30 mg/kg	> 300 mg/kg	–
CCCCc1cccc(N2CCNCC2)n1	10 mg/kg	30 mg/kg	–
